# Screens (PubChem BioAssay)
# A selection: hits, their analogues and other compounds. The true share with any hit is near 4.1%.
# KCNQ1 act = potentiators or activators of KCNQ1 channel, primary screen, cell-based, thallium flux, high-throughput; AID 2648, 2010; Potassium voltage-gated channel subfamily KQT member 1 (Homo sapiens), P51787; B-score at 10 µM; hit rate 0.35% among 310,000; CHO-K1 KCNQ1, thallium flux FluxOR fluorescence; hits give high values;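 active means fluorescence ratio B-score, a plate-corrected score, at least three library SD, with initial intensity B-score within 5 SD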
# Target sequence (P51787 whole entry, looked up): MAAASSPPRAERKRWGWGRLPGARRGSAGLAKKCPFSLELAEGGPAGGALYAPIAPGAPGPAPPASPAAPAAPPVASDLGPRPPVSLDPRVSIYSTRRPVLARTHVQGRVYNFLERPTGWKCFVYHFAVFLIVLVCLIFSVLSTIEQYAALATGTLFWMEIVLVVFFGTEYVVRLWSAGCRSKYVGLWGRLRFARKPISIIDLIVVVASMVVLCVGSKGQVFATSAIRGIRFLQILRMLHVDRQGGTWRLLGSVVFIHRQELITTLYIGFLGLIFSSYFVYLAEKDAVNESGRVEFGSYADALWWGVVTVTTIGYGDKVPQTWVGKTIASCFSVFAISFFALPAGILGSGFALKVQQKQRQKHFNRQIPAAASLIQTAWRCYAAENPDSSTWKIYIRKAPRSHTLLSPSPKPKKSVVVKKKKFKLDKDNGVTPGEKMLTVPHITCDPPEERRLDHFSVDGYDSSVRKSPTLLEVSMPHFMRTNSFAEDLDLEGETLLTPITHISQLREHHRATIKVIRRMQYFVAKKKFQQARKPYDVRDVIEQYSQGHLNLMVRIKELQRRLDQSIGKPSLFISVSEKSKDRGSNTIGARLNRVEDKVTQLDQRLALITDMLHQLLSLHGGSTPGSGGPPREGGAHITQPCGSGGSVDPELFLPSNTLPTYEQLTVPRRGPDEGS
#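 assay system = KCNQ1-transfected CHO-K1 cells | medium = assay buffer with matched DMSO | probe or stimulus = depolarizing K+/Tl+ stimulus, K2SO4 and Tl2SO4 each 12.5 mM in 5x stock | dosing = single dose | incubation = dye 90 min, compound 20 min, room temperature | detection = kinetic FluxOR fluorescence, 10 s baseline plus 110 s post-stimulus | evaluation = ratio B score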
# KCNK9 block = KCNK9 potassium channel inhibitors, primary screen, HEK293 cells, thallium flux; hit rate 1.2% among 310,000; FluxOR thallium flux fluorescence; hits give low values; AID 488922, 2010; Potassium channel subfamily K member 9 (Homo sapiens), Q9NPC2; B-score at 10 µM;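 active means ratio B-score over 3 SD below the library mean, with starting fluorescence within 5 SD of its mean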;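 further: negative B-score means less thallium flux so channel inhibition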
# KCNQ1 block = inhibitors of human KCNQ1 channel, primary screen, cell-based, thallium flux, high-throughput; CHO-K1 KCNQ1, FluxOR thallium flux fluorescence; hits give high values; B-score at 10 µM; hit rate 1.3% among 310,000;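 active means compounds whose thallium flux B-score, printed positive for inhibition, exceeds three library SD while starting fluorescence stays within three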;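 further: channel opened by potassium depolarization with thallium stimulus after 20 min compound exposure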
# hERG rescue = hERG rescue from dofetilide block, primary screen, cell-based, CHO-hERG, FluxOR thallium flux, dofetilide IC70; Voltage-gated inwardly rectifying potassium channel KCNH2 (Homo sapiens), Q12809; dofetilide IC70 present; activation (rescue from dofetilide block), less the hit threshold, % at 10 µM; hit rate 0.51% among 310,000; AID 1511, 2009;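 active means activation above the mean of controls blocked by dofetilide plus 5 SD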;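 further: thallium influx through hERG after potassium depolarization seen as dye fluorescence rise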
# KCC2 mod = KCC2 cotransporter modulators, thallium flux, primary screen, cell-based, HEK293 KCC2, FluoZin-2 fluorescence, MLSMR; B-score of Tl+ flux slope (higher = more flux/activation; lower = inhibition) at 10 µM; KCC2 cells, thallium flux FluoZin-2 fluorescence; hit rate 2.2% among 190,000; AID 1456, 2008;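 active means thallium flux slope and its plate-corrected score both differing from the plate sample mean at a set confidence after two filtering rounds, in either direction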;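 further: slope of fluorescence scaled to starting intensity during 10 to 20 s after thallium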
# KCNK3 block = human KCNK3 channel inhibitors, primary screen, CHO cells, FluxOR thallium flux, B-score; Potassium channel subfamily K member 3 (Homo sapiens), O14649; FluxOR fluorescence; hits give low values; B-score at 10 µM; hit rate 0.84% among 340,000;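 active means B-score under library mean minus 4 SD, starting fluorescence ratio at most library mean plus 5 SD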;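 further: more negative B-score means stronger inhibition of thallium flux through KCNK3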
# KCNK3 inh conf = retest of human KCNK3 channel inhibitors, confirmation, CHO cells, FluxOR thallium flux, triplicate; FluxOR fluorescence; 0% buffer, 100% carvedilol maximal block; hit rate 99% among 2,400; shares compounds with KCNK3 block; ratio percent of control, % at 10 µM;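 active means ratio percent of control, averaged over triplicates, above buffer control mean plus 5 SD, cut at about 64% in these data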;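 further: ratio is the fluorescence rise from min to max over baseline after thallium stimulus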
# KCNK3 noninduced = thallium flux inhibition in non-induced cells, primary screen, counter-screen for KCNK3 inhibitor project, cell-based, non-induced KCNK3 line, FluxOR thallium, triplicate | AID 651747, 2012 | hit rate 40% among 2,400 | thallium flux ratio (lower = more inhibition) at 10 µM | non-induced KCNK3 parental cells; hits give low values | shares compounds with KCNK3 block;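 active means thallium flux ratio, averaged over three wells, more than 5 SD below the buffer control mean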;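 further: host cells are CHO cells without KCNK3 induction; ratio is peak minus trough fluorescence over baseline then normalized to buffer controls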
# The depositor's hits bear a star; i = inactive; x = not tested or not shown.
SMILES,KCNQ1 act,KCNK9 block,KCNQ1 block,hERG rescue,KCC2 mod,KCNK3 block,KCNK3 inh conf,KCNK3 noninduced
CCOC(=O)c1sc2nc(C)nc(N3CCCCC3C)c2c1C (centres undefined),i,i,i,-11,0.018,-8.8*,90*,0.15*
COc1ccc(OCC(=O)NNC(=O)c2cccs2)cc1,i,i,i,-8,1.9,i,x,x
CC(=O)C1=C(Nc2ccccc2)CC(C)(O)C(C(C)=O)C1c1ccccc1 (centres undefined),i,i,i,-3,0.006,-12*,52*,i
Cc1ccccc1Oc1nc(-c2ccccn2)nc2ccccc12,i,i,i,-13,-1.1,i,x,x
COc1cc(C(=O)NC(C)C2CC3CCC2C3)ccc1OC(F)F (centres undefined),x,x,x,x,x,-12*,110*,0.12*
CCOc1cc(C(=S)N2CCOCC2)ccc1OC(=O)c1cccc(C)c1,i,i,i,-3,x,-9.1*,114*,i
CCCOP(=O)(OCCC)C(Nc1ccc(C(C)C)cc1)c1ccc([N+](=O)[O-])cc1 (centres undefined),i,i,i,-16,-0.68,-8.8*,118*,0.16*
O=C(Nc1ccc(-n2cnnn2)cc1)c1cccc(S(=O)(=O)N2CCCC2)c1,x,x,x,x,x,i,x,x
Cc1cc(F)ccc1S(=O)(=O)NCC(c1ccc2c(c1)OCO2)N1CCOCC1 (centres undefined),i,i,i,-15,x,-11*,70*,i
COc1ccc(-c2cc(C(=O)Nc3ccccc3N3CCOCC3)c3ccccc3n2)cc1OC,i,i,i,-19,-0.21,-8.7*,95*,0.13*
On1c(-c2ccccc2)nc2ccc(Cl)cc21,i,i,i,-8,0.3,i,x,x
COc1ccc(C(=O)NC(=S)NCc2ccco2)cc1OC,i,i,i,-1,x,i,x,x
Fc1ccc(/C=N/NC(=S)Nc2cccnc2)cc1F,i,i,i,-17,2.8,i,x,x
Cn1c(=O)cc(SCC(=O)N2CCN(c3ccccc3)CC2)c2ccccc21,i,i,i,-11,x,i,x,x
COc1cc(C(=O)Nc2ccc(C(F)(F)F)cc2)ccc1OCC(=O)N1CCOCC1,x,x,x,x,x,i,x,x
Cn1ccnc1SCc1ccc(Cl)cc1Cl,i,i,i,-8,x,i,x,x
Cc1ccc(CSc2nc3c(c(N(C)C)n2)CCCC3)cc1,i,i,i,-4,x,-8.9*,139*,0.12*
CCCCc1nn(-c2cc(Cl)ccc2OC)c2c1C(=O)CCC2,i,i,i,-15,-2.4,-9.2*,96*,0.16*
C=CCn1c(SCC(=O)c2cccs2)nc2sc(CC)cc2c1=O,i,i,i,-9,x,-11*,128*,i
O=P(CCc1ccccc1)(c1ccccc1)c1ccccc1,x,x,x,x,x,i,x,x
CC(C)c1ccccc1NC(=O)c1cnccn1,i,i,i,-9,x,i,x,x
COC(=O)c1cccc(NC(=O)CC2C(=O)NCCN2C(=O)Nc2cc(C)cc(C)c2)c1 (centres undefined),i,i,i,-16,x,-9.2*,119*,0.14*
CC(C)=CCc1c(O)ccc2c1OC(c1ccc(O)c(O)c1)CC2=O (centres undefined),i,-6.6*,i,-38,-1.5,-12*,138*,0.12*
O=C(NCc1ccco1)C12CC3CC(CC(C3)C1)C2,i,i,i,0,-0.83,i,x,x
CCCCCCC(=O)Nc1nc(C)c(-c2csc(Nc3ccccc3OC)n2)s1,i,i,i,-3,-1,i,x,x
SMILES,KCNQ1 act,KCNK9 block,KCNQ1 block,hERG rescue,KCC2 mod,KCNK3 block,KCNK3 inh conf,KCNK3 noninduced
Cc1cc(C)c(C#N)c(OCC(=O)Nc2ccccc2)n1,i,i,i,0,x,i,x,x
CC1(c2ccc([N+](=O)[O-])cc2)Nc2ccccc2S1 (centres undefined),i,i,i,-9,x,i,x,x
O=[N+]([O-])c1cccc(-c2csc(Nc3ccccc3)n2)c1,i,i,i,-33,-0.17,-14*,124*,0.14*
CN(Cc1ccccc1)C(=O)c1cccc(NC(=O)Cc2cccc(NC(=O)C3CCN(C(=O)c4ccccc4)CC3)c2)c1,x,x,x,x,x,i,x,x
Nc1nonc1-n1nnc(C(=O)N/N=C/c2cc(Br)ccc2O)c1CNc1ccccc1,i,i,i,-23,x,-10*,82*,i
S=C(NCCc1ccccc1)Nc1ccc(Nc2ccccc2)cc1,i,i,i,-7,-0.55,-9.3*,126*,0.13*
CN1CCN(C2=C(Cl)C(=O)c3ccccc3C2=O)CC1,x,x,x,x,x,-14*,160*,0.057*
COc1ccccc1C(=O)Nc1ccccc1SC(=O)c1ccccc1OC,i,-13*,i,-20,x,-9.4*,113*,i
Nn1c(SCC(=O)NCCc2ccc(F)cc2)nnc1C1CCCCC1,x,x,x,x,x,i,x,x
CC(C)Oc1ccc(C(=O)NCC(=O)N2CCN(S(=O)(=O)/C=C/c3ccccc3)CC2)cc1,x,x,x,x,x,i,x,x
CC(Oc1cccc(Cl)c1)C(=O)Nc1ccccc1N1CCCC1 (centres undefined),i,i,i,-18,x,-8.8*,124*,i
CCOC(=O)C1=C(C)N=C2c3ccccc3C(=O)C2C1c1ccccc1 (centres undefined),i,i,i,-6,0.49,-8.9*,102*,i
O=[N+]([O-])C(=C1SCCS1)C(=C(Cl)Cl)N1CCCCC1,i,i,i,-4,0.13,-11*,105*,i
O=C(c1ccc2nc[nH]c2c1)N1CCN(c2cccc(C(F)(F)F)c2)CC1,i,i,i,-3,x,i,x,x
